Bioassay records as filed in PubChem BioAssay.
PfHsp90 yeast 2 = growth inhibition of PfHsp90-expressing yeast, primary screen, antimalarial PfHsp90 inhibitor project, S. cerevisiae, BacTiter-Glo luminescence, single point, set 2; 310,000 tested, 0.32% active; AID 504621, 2011; BacTiter-Glo ATP, 48 h; yeast lacking PDR1 and PDR3 efflux regulators; inhibition, % at 9.4 µM;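 active means every replicate shows inhibition above about 80%, whatever the replicate mean, limit read from the data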
Glyco luc inh = increase of ERlucT glycosylation luciferase signal, primary screen, N-linked glycosylation inhibitor project, D54 ERlucT cells, luminescence, set 2; D54 ERlucT glycosylation luciferase reporter, 24 h; percent of 100 nM tunicamycin response; reporter increase, % at 12.5 µM; 360,000 tested, 0.23% active; AID 588692, 2011;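 active means mean luciferase reporter signal, scaled so untreated is 0 and the glycosylation-blocking control 100, at or above a set limit in every replicate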;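 further: luciferase carries N-glycosylation sites so blocking glycosylation raises the light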
HSF1 activator = HSF-1 activators, primary screen, NIH3T3-HGL cells, MG132 stress, luminescence, single point; NIH3T3-HGL HSF-1 luciferase reporter, 8 h; 100% = twice DMSO control signal; AID 504408, 2011; 300,000 tested, 1.7% active; activation, % at 9 µM;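 active means mean replicate activation of at least 50% with a set share of replicates each reaching 50%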
CaV13 ICDI inh = Primary screen for inhibitors of IQ motif and Ca2+-dependent inactivation inhibitor domain binding in CACNA1D, Förster resonance energy transfer in living cells, …; HEK cells, CFP/YFP FRET ICDI-IQ, plate reader, 10 min; percent FRET-ratio fall versus neutral wells; inhibition, % at 12.3 µM; 340,000 tested, 0.098% active; AID 743397;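 active means mean replicate inhibition of at least 30% and at least 1% of replicates passing that level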
T cruzi inh = inhibitors of intracellular T. cruzi growth, primary screen, luminescence, NIH3T3 host cells | T. cruzi beta-gal in NIH3T3, 90 h | inhibition, % (no concentration beside the values) | 300,000 tested, 1.4% active | AID 1885, 2009;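 active means mean inhibition across valid replicates above about 55%, limit read from the data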;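 further: signal also drops with host cell toxicity which is not excluded here; higher percent means less beta-gal luminescence so fewer parasites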
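System – NIH/3T3 host cells with β-galactosidase reporter T. cruzi · Doses – single 50 nL compound addition per well in DMSO · Reagent – 5000 T. cruzi trypomastigotes/well · Medium – Low-serum DMEM with 2% FBS · Timing – ≥90 h infection period, 3 h prior cell attachment · Evaluation – parasite load inhibition, % · Technique – GalScreen luminescence, 60 min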
PvdQ acylase = P. aeruginosa PvdQ acylase inhibitors, primary screen, biochemical, fluorescence, plate reader and imaging, single point | PvdQ acylase [Pseudomonas aeruginosa LESB58] | AID 488965, 2010 | 340,000 tested, 0.063% active | purified PvdQ acylase | inhibition, % at 10 µM; in the data active means inhibition above about 30%, passing the limit was not always enough
Of the large screens only hits and unclear results are named; the others gave an inactive call. Sampled rows, rich in hits. Any-hit rate of the full collection: about 3%.

Cc1ccc2c(c1)C(=O)N1[C@H]3c4cc(C)ccc4OC[C@@H]3[C@H](c3ccccc3)[C@]1(C)C(=O)N2	none (no result: HSF1 activator, T cruzi inh)
O=C(NCC1COc2ccccc2O1)c1ccc(Cl)cc1 (stereo not given)	HSF1 activator 62 (no result: PfHsp90 yeast 2)
O=C(N[C@H](C(=O)N1CCC[C@H]1C(=O)NCc1ccccc1)C1CCCCC1)c1ccccc1	none (no result: PfHsp90 yeast 2, Glyco luc inh, HSF1 activator, T cruzi inh, PvdQ acylase)
N#Cc1ccc(/C=C\c2nccc3c2[nH]c2ccccc23)cc1	CaV13 ICDI inh 38
CC1(C)CC2CC(C)(CN2S(=O)(=O)c2ccc(C(=O)Nc3ccc(Cl)c(S(=O)(=O)N4CCOCC4)c3)cc2)C1 (stereo not given)	T cruzi inh 63 (no result: CaV13 ICDI inh)
Cc1cc(C)n(CCc2nc(-c3ccc(-c4ccccc4)cc3)cs2)n1	HSF1 activator 52
COc1ccc(-c2csc(Nc3ncccc3C)n2)cc1	HSF1 activator inconclusive
COc1ccc(C2CC(c3ccccc3)=NN2c2ccc(S(N)(=O)=O)cc2)cc1 (stereo not given)	T cruzi inh 57
Cc1cc(=O)oc2cc(OCc3c(F)cccc3Cl)ccc12	none (no result: PfHsp90 yeast 2, Glyco luc inh, HSF1 activator, T cruzi inh, PvdQ acylase)
O=C(c1ccccc1)C(c1ccccc1)c1ccccc1	none
CN(C)CCCn1c(=O)n(Cc2ccco2)c(=O)c2c3c(sc21)CCCCC3	none
Cc1ccc(S(=O)(=O)N2c3ccccc3OCC2c2ccccc2)cc1 (stereo not given)	HSF1 activator 56.1 (no result: PfHsp90 yeast 2, CaV13 ICDI inh)
CCS/C(N)=N/N=C/c1cc(C)ccc1O	none
CCOc1ccc(C(=O)/C=C/c2cc(OC)c(OC)c(OC)c2)cc1	none (no result: CaV13 ICDI inh)
CCOC(=O)c1sc(N/N=C/c2ccccc2)nc1C	none
CCN(CC)CCCNc1nc2cc(OC)c(OC)cc2c2nc(-c3ccccc3)nn12	Glyco luc inh 41, T cruzi inh 61
CN(C)CCCOc1ccc(Cl)cc1Br	T cruzi inh 67.6 (no result: PfHsp90 yeast 2)
COC(=O)c1ccc2c(c1)C(C)(C)C(/C=C/c1ccccc1O)=[N+]2C	T cruzi inh 74
O=C(N[C@H](Cc1ccccc1)C(=O)N(CCC1=CCCCC1)CC1CC1)[C@H]1O[C@@H](n2ccc(=O)[nH]c2=O)[C@H](O)[C@@H]1O	none (no result: PfHsp90 yeast 2, Glyco luc inh, HSF1 activator, T cruzi inh, PvdQ acylase)
N#CCc1ccc(-c2cccc3nccn23)cc1	none (no result: PfHsp90 yeast 2, HSF1 activator, T cruzi inh, PvdQ acylase)
CCCCNC(=S)N/N=C/c1cccc(OCC)c1O	HSF1 activator 80.7
Cc1nn(-c2ccccc2)c(/N=C/c2ccc(O)cc2)c1-c1ccccc1	HSF1 activator 56
CC(=O)N1CCN(c2ccc(N3CCN(C(C)=O)[C@H](C)C3)c(C)c2)[C@H](C)C1	none (no result: PfHsp90 yeast 2, Glyco luc inh, HSF1 activator, T cruzi inh, PvdQ acylase)
O=C(O)c1cccc(NN=C2c3ccccc3-c3ccccc32)c1	PfHsp90 yeast 2 106
CCCCc1c(-c2ccccc2OC)ncn1Cc1cccc(C)c1	none (no result: PfHsp90 yeast 2, Glyco luc inh, HSF1 activator, T cruzi inh, PvdQ acylase)
CN(CC(=O)Nc1ccccc1Cl)C(=O)CN1C(=O)NC(c2ccccc2)(c2ccccc2)C1=O	none (no result: HSF1 activator, T cruzi inh)
Cc1ccc(S(=O)(=O)N2CCCc3nc(C)c(C)cc32)cc1	none (no result: PfHsp90 yeast 2, Glyco luc inh, HSF1 activator, T cruzi inh, PvdQ acylase)
Brc1ccc(CSc2nnc(-c3ccco3)o2)cc1	HSF1 activator 56 (no result: CaV13 ICDI inh)
O=C(Nc1ccccc1)N1CCCN(c2ccc(C(F)(F)F)cc2[N+](=O)[O-])CC1	HSF1 activator 54
C/C(=N\NC(=S)NCc1ccccc1)c1ccccc1	none
Cc1ccc(S(=O)(=O)N(C)c2ccc(C(=O)NC3CCCCC3)cc2)cc1	none (no result: PfHsp90 yeast 2, HSF1 activator, T cruzi inh, PvdQ acylase)
CCOc1ccc2c(ccc(/C=C/c3cc(C)c4cccnc4c3O)[n+]2C)c1	PfHsp90 yeast 2 115 (no result: HSF1 activator, CaV13 ICDI inh, T cruzi inh)
O=C(Nc1c(-c2ccc3c(c2)OCO3)[nH][nH]c1=O)c1cnccn1	none (no result: PfHsp90 yeast 2, HSF1 activator, T cruzi inh, PvdQ acylase)
CN(c1cccc(NC(=O)Nc2cccc(Cl)c2)c1)S(C)(=O)=O	HSF1 activator 66.4 (no result: CaV13 ICDI inh)
CCc1ccc(CN2CCCC(CNC(=O)c3cccc(OC)c3OC)C2)cc1 (stereo not given)	T cruzi inh 61
CN(C)CCCN1C(=O)c2cccc3c(Br)ccc(c23)C1=O	Glyco luc inh 40
